# Reference: PubChem BioAssay AID588833 (Broad Institute, 2011)
# Molecular target: Scavenger receptor class B member 1 (Mus musculus) (UniProt Q61009)
# Assay: inhibitors of SR-BI-mediated DiI-HDL uptake, dose response, ldlA[mSR-BI] CHO cells, fluorescence, dry powder, set 7 (AID 588833)
# Details: 3 h
# Procedure, shortened: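 Test system: ldlA[mSR-BI] CHO cells; Reagent: DiI-labeled HDL at 10 µg/mL; Compound dosing: pin-transferred compounds; Times: 3 h uptake with compounds, 37 °C; Technique: bottom fluorescence, 550/595 nm.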
# Scavenger receptor class B member 1 (Mus musculus), sequence (Q61009 whole entry, looked up): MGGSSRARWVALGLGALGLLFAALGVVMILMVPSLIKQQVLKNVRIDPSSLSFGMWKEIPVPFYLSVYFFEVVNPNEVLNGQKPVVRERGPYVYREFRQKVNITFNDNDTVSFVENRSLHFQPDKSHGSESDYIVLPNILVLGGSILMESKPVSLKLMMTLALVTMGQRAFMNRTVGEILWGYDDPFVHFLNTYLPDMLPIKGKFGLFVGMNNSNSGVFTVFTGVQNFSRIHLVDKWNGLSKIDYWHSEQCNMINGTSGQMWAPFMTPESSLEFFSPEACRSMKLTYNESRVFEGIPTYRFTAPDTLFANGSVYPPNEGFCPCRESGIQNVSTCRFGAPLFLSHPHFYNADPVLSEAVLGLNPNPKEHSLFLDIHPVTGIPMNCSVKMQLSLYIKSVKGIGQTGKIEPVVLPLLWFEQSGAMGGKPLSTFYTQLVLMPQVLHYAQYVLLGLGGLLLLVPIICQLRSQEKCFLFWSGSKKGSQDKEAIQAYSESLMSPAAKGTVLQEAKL
row,AC50,SMILES
1,0.536 nM,CCCCCCC1CCC/C1=N\NC(N)=S (stereo not drawn)
2,6.18 nM,COCC(=O)N1CCc2cc(-c3csc(NC(=O)c4cc(OC)cc(OC)c4)n3)ccc21
3,15.4 nM,C[C@H](C(=O)NC1CCCC1)N(C(=O)Cn1nnc(-c2ccc3c(c2)OCO3)n1)C1CCCCC1
